Data reported in ChEMBL document CHEMBL4477213, “Discovery and Optimization of Quinazolinone-pyrrolopyrrolones as Potent and Orally Bioavailable Pan-Pim Kinase Inhibitors” (J Med Chem, 2016).
In brackets after ≈: the same amount, converted by molar mass.

How the values were obtained:
[1] = Aqueous solubility of the compound in FaSIF at pH 6.8 after 1 hr by LC/MS analysis
[2] = Oral bioavailability in rat at 5 mg/kg; assay type: ADME, organism-based; conditions: in vivo
[3] = Apparent permeability in pig LLC-PK1 cells; assay type: ADME, cell-based, Sus scrofa
[4] = Volume of distribution at steady state in rat at 2 mg/kg, iv or 5 mg/kg, po; assay type: ADME, organism-based; conditions: in vivo, read-out: Vdss
[5] = Aqueous solubility of the compound in PBS at pH 7.4 after 1 hr by LC/MS analysis; assay type: physicochemical
How it was run: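 The compound was dried down from DMSO and taken up in 1x PBS (pH 7.4) or FaSIF (pH 6.8). Samples were shaken 1 h, equilibrated at RT for 72 h, then centrifuged.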

[6] = Intrinsic clearance in rat liver microsomes at 1 uM after 30 mins in presence of NADPH; assay type: ADME, Microsome; conditions: read-out: CLH
[7] = Intrinsic clearance in human liver microsomes at 1 uM after 30 mins in presence of NADPH; assay type: ADME, Microsome; conditions: read-out: CLH
[8] = Fraction unbound in rat plasma at 5 uM by rapid equilibrium dialysis; assay type: ADME, cell-free
[9] = Clearance in rat at 2 mg/kg, iv; assay type: ADME, organism-based; conditions: in vivo
[10] = Half life in rat at 2 mg/kg, iv or 5 mg/kg, po; assay type: ADME, organism-based; conditions: in vivo
[11] = Clearance in dog at 0.3 mg/kg, iv; assay type: ADME, organism-based, Canis lupus familiaris; conditions: in vivo
[12] = Volume of distribution at steady state in dog at 0.3 mg/kg, iv; assay type: ADME, organism-based, Canis lupus familiaris; conditions: in vivo; for Vd: read-out: Vdss
[13] = Intrinsic clearance in dog liver microsomes at 1 uM after 30 mins in presence of NADPH; assay type: ADME, Canis lupus familiaris, Microsome; conditions: read-out: CLH
How it was run: (§1)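 Parent compound at 1 µM was incubated with liver microsomes (rat or dog, 0.25 mg/mL) in 66.7 mM potassium phosphate, pH 7.4, with 1 mM NADPH at 37 °C for 30 min.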

[14] = Half life in dog at 0.3 mg/kg, iv; assay type: ADME, organism-based, Canis lupus familiaris; conditions: in vivo
[15] = molecular target: Serine/threonine-protein kinase pim-2 (Homo sapiens, UniProt Q9P1W9); assay: Inhibition of full length recombinant Pim-2 (unknown origin) assessed as reduction in phosphorylation of biotinylated-BAD peptide at Serine 112 residue preincubated for 30 mins followed by substrate addition for 1 hr by HTRF assay
[16] = Unbound clearance in iv dosed dog; assay type: ADME, organism-based, Canis lupus familiaris; conditions: in vivo
How it was run: (§2)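 Unbound plasma fraction (fu) measured by rapid equilibrium dialysis in rat or dog plasma; unbound clearance CLu calculated from IV clearance and fu.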

[17] = Intrinsic clearance in dog hepatocytes assessed per 10^6 cells; assay type: ADME, cell-based, Canis lupus familiaris, Hepatocyte; conditions: read-out: CLH
[18] = Drug metabolism in dog liver microsomes assessed as dehydrogenation of 6,7-dihydro-1H-pyrrolo[3,2-c]pyridin-4(5H)-one measured as 2-(3-(tert-butylamino)-6-fluoro-2-methylquinoxalin-5-yl)-1H-pyrrolo[3,2-c]pyridin-4(5H)-one formation; assay type: ADME, Canis lupus familiaris, Microsome
KMS-12-BM = assay: Antitumor activity against human KMS-12-BM cells xenografted in SCID-bg mouse assessed as tumor growth inhibition at 50 mg/kg, po qd measured twice per week; assay type: functional; conditions: read-out: TGI
[19] = Drug metabolism in rat liver microsomes assessed as hydroxylation of t-butyl group measured as 2-(6-fluoro-3-(1-hydroxy-2-methylpropan-2-ylamino)-2-methylquinoxalin-5-yl)-6,7-dihydro-1H-pyrrolo[3,2-c]pyridin-4(5H)-one formation; assay type: ADME, Microsome
[20] = Unbound clearance in iv dosed rat; assay type: ADME, organism-based; conditions: in vivo
How it was run: as §2

[21] = molecular target: Serine/threonine-protein kinase pim-1 (Homo sapiens, UniProt P11309)
[22] = Intrinsic clearance in rat hepatocytes assessed per 10^6 cells; assay type: ADME, cell-based, Hepatocyte; conditions: read-out: CLH
[23] = Fraction unbound in dog plasma by rapid equilibrium dialysis; assay type: ADME, cell-free, Canis lupus familiaris
[24] = molecular target: Serine/threonine-protein kinase PIM (Homo sapiens, UniProt P11309+Q9P1W9+Q86V86); conditions: kms-12-bm
Homo sapiens = organism: Homo sapiens; assay: Ratio of IC50 for pan Pim in human KMS-12-BM cells to IC50 for full length recombinant Pim-2 (unknown origin); assay type: cell-based
How it was run: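 Enzyme step: full-length recombinant human Pim-2 phosphorylating a BAD peptide at Ser112. The shift is the ratio of the cellular potency to the enzymatic potency.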

[25] = Drug metabolism in dog hepatocytes assessed as hydroxylation on the quinoxaline bicycle; assay type: ADME, cell-based, Canis lupus familiaris, Hepatocyte
[26] = Drug level in rat liver microsomes treated with 2-(3-(tert-butylamino)-6-fluoro-2-methylquinoxalin-5-yl)-6,7-dihydro-1H-pyrrolo[3,2-c]pyridin-4(5H)-one; assay type: ADME, Microsome
How it was run: as §1

[27] = Drug level in dog liver microsomes treated with 2-(3-(tert-butylamino)-6-fluoro-2-methylquinoxalin-5-yl)-6,7-dihydro-1H-pyrrolo[3,2-c]pyridin-4(5H)-one; assay type: ADME, Canis lupus familiaris, Microsome
How it was run: as §1

Chain of Serine/threonine-protein kinase pim-2 (Q9P1W9 whole entry): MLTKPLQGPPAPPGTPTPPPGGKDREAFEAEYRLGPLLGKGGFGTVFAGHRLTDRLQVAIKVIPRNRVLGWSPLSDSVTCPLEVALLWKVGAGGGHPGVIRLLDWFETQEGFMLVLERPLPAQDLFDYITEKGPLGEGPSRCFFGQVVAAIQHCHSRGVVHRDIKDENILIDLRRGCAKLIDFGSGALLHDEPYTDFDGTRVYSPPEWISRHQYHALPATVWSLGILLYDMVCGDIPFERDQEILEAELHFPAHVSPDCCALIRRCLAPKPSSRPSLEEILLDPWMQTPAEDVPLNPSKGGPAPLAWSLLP
Chain of Serine/threonine-protein kinase pim-1 (P11309 whole entry): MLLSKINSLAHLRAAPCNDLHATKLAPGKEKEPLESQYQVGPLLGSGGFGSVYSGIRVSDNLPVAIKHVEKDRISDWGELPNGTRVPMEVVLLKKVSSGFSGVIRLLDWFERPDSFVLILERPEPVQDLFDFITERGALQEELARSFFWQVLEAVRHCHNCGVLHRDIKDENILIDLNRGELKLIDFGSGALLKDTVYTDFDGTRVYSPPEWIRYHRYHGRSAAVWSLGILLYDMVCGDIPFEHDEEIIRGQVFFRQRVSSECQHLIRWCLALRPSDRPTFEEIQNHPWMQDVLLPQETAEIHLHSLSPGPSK

Row | Compound | solubility at 1 h [1] [µM] | bioavailability [2] [%] | Vd [4] [L/kg] | microsomal CLint at 1 µM [6] [µL/min/mg] | microsomal CLint at 1 µM [7] [µL/min/mg] | clearance [9] [mL/min/kg] | half-life [10] [h] | IC50 [15] [nM] | IC50 [21] [nM] | IC50 [24] [nM] | further results
1 | C[C@H]1NC(=O)c2cc(-c3c(F)ccc4c(=O)n(C)c(NC(C)(C)C)nc34)[nH]c21 | 23 (≈ 8.82 µg/mL) | 10 | 1.4 | 16 | < 14 | 6.67 | 4.3 |  |  |  | fraction unbound at 5 µM [8]: 0.062; Papp [3]: 16 ×10⁻⁶ cm/s; solubility at 1 h [5]: 14 µM (≈ 5.37 µg/mL)
2 | Cc1nc2ccc(F)c(-c3cc4c([nH]3)[C@@H](C)NC4=O)c2nc1NC(C)(C)C |  | 54 | 1.6 | 52 | 35 | 8.33 | 2.9 |  |  |  | clearance [11]: 25 mL/min/kg; Vd [12]: 1.7 L/kg; microsomal CLint at 1 µM [13]: 105 µL/min/mg; half-life [14]: 1.1 h
3 | Cc1nc2cccc(-c3[nH]c4c(c3Cl)C(=O)N[C@@H]4C)c2nc1NC(C)(C)C |  |  |  | 143 | 111 |  |  |  |  |  | 
4 | Cc1nc2ccc(F)c(-c3cc4c([nH]3)CCNC4=O)c2nc1NC(C)(C)C |  | 37 | 1 | 189 | 66 | 6.67 | 3.5 | 0.3 | 0.3 | 23 | CL free [16]: 943 mL/min/kg; hepatocyte CLint [17]: 32 µL/min/1e6 cells; Drug metabolism [18]: Metabolite_Detected; inhibition in vivo at 50 mg/kg (KMS-12-BM): 78%; Drug metabolism [19]: Metabolite_Detected; CL free [20]: 392 mL/min/kg; CL [11]: 56.7 mL/min/kg; Vdss [12]: 8.7 L/kg; fraction unbound at 5 µM [8]: 0.017; hepatocyte CLint [22]: 39 µL/min/1e6 cells; microsomal CLint at 1 µM [13]: 203 µL/min/mg; t1/2 [14]: 0.6 h; fraction unbound [23]: 0.06
5 | Cc1nc2cccc(-c3cc4c(s3)CNC4=O)c2nc1NC(C)(C)C |  |  |  | 326 | 102 |  |  | 6.8 | 6.4 | 2870 | 
6 | Cc1nc2cccc(-c3cc4c([nH]3)[C@H](C)NC4=O)c2nc1NC(C)(C)C |  |  |  | 130 | 89 |  |  |  |  |  | 
7 | C[C@H]1NC(=O)c2cc(-c3cccc4c(=O)n(C)c(N5CCCC5(C)C)nc34)[nH]c21 | 35 (≈ 13.7 µg/mL) |  |  |  |  |  |  | 0.6 | 0.9 | 88 | solubility at 1 h [5]: 20 µM (≈ 7.83 µg/mL)
8 | Cc1nc2cccc(-c3cc4c([nH]3)C3(CC3)NC4=O)c2nc1NC(C)(C)C |  | 100 | 1.3 | 52 | 35 | 10 | 4.5 | 0.5 | 0.4 | 78 | 
9 | Cc1c(NC(C)(C)C)nc2c(-c3cc4c([nH]3)[C@@H](C)NC4=O)cccn2c1=O |  |  |  |  |  |  |  | 2.1 | 3.1 | > 2000 | 
10 | Cc1nc2cccc(-c3cc4c([nH]3)[C@@H](C)NC4=O)c2nc1NC(C)(C)C | 245 (≈ 85.6 µg/mL) | 62 | 1.3 | 50 | 37 | 8.33 | 3 |  |  |  | clearance [11]: 26.7 mL/min/kg; Vd [12]: 1.7 L/kg; microsomal CLint at 1 µM [13]: 88 µL/min/mg; half-life [14]: 0.6 h; Drug metabolism [25]: Metabolite_Detected; solubility at 1 h [5]: 99 µM (≈ 34.6 µg/mL)
11 | C[C@H]1NC(=O)c2cc(-c3nccc4c(=O)n(C)c(NC(C)(C)C)nc34)[nH]c21 |  |  |  |  |  |  |  | 7.4 | 4.5 | 1642 | 
12 | Cc1nc2cccc(-c3cc4c([nH]3)[C@@H](CCN)NC4=O)c2nc1NC(C)(C)C |  | < 1 | 21.2 | < 14 | < 14 | 23.3 | 17.5 | 0.3 | 0.6 | 22 | 
13 | Cc1nc2cccc(-c3cc4c([nH]3)C3(CCOCC3)NC4=O)c2nc1NC(C)(C)C |  |  |  | 45 | < 14 |  |  | 117 | 44 | 5760 | 
14 | Cc1nc2cccc3c2nc1N[C@H](C)/C=C\C[C@H]1CNC(=O)c2cc-3[nH]c21 | 295 (≈ 106 µg/mL) |  |  |  |  |  |  |  |  |  | 
15 | Cc1nc2cccc(-c3cc4c([nH]3)CNC4=O)c2nc1NC(C)(C)C |  | 36 | 2.3 | 96 | 45 | 26.7 | 1.7 | 0.9 |  | 44 | 
16 | Cc1nc2ccc(F)c(-c3cc4c(=O)[nH]ccc4[nH]3)c2nc1NC(C)(C)C |  |  |  |  |  |  |  | 0.1 | 0.2 | 148 | Drug metabolism [27]: Metabolite_Detected

Second part, led by results:

Row | solubility at 1 h [1] [µM] | bioavailability [2] [%] | Vd [4] [L/kg] | microsomal CLint at 1 µM [6] [µL/min/mg] | microsomal CLint at 1 µM [7] [µL/min/mg] | clearance [9] [mL/min/kg] | half-life [10] [h] | IC50 [15] [nM] | IC50 [21] [nM] | IC50 [24] [nM] | Compound | further results
17 | 344 (≈ 125 µg/mL) | 5 | 1.9 |  |  |  |  |  |  |  | C[C@H]1NC(=O)c2cc(-c3cccc4c(=O)n(C)c(NC5(C)CC5)nc34)[nH]c21 | Papp [3]: 29 ×10⁻⁶ cm/s; solubility at 1 h [5]: 56 µM (≈ 20.4 µg/mL)
18 |  | 6 | 4.2 | 86 | 70 | 11.7 | 4.7 | 0.6 | 0.8 | 110 | Cc1nc2cccc(-c3cc4c([nH]3)CCNC4=O)c2nc1NC(C)(C)C | 
19 | 9 (≈ 3.28 µg/mL) |  |  |  |  |  |  | 4.9 | 7.3 | 5960 | C[C@H]1NC(=O)c2cc(-c3cccc4c(=O)n(C)c(CC(C)(C)C)nc34)[nH]c21 | Ratio IC50 (Homo sapiens): > 1000
20 |  |  |  |  |  |  |  | 5.2 | 6.5 | 1142 | C[C@H]1NC(=O)c2cc(-c3cccc4c3N=C(NC(C)(C)C)N(C)S4(=O)=O)[nH]c21 | 
21 | 122 (≈ 46.3 µg/mL) |  |  |  |  |  |  | 1 | 1.5 | 167 | C[C@H]1NC(=O)c2cc(-c3cccc4c(=O)n(C)c(N(C)C(C)(C)C)nc34)[nH]c21 | solubility at 1 h [5]: 61 µM (≈ 23.1 µg/mL)
22 |  |  |  |  |  |  |  | 0.3 | 0.9 | 143 | Cc1nc2ccc(F)c(-c3cc4c([nH]3)CCNC4=O)c2nc1NC(C)(C)CO | Drug metabolism [26]: Metabolite_Detected
23 | 134 (≈ 51.1 µg/mL) |  |  |  |  |  |  | 0.9 | 0.7 | 127 | C[C@H]1NC(=O)c2cc(-c3cccc4c(=O)n(C)c(NC(C)(C)CO)nc34)[nH]c21 | solubility at 1 h [5]: 101 µM (≈ 38.5 µg/mL)
24 |  |  |  | 169 | 67 |  |  |  |  |  | Cc1nc2cccc(-c3cc4c([nH]3)CCCNC4=O)c2nc1NC(C)(C)C | 
25 |  |  |  | 373 | 104 |  |  | 2.5 | 2.5 | 1380 | Cc1nc2cccc(-c3cc4c(s3)C(=O)NC4)c2nc1NC(C)(C)C | 
26 |  |  |  | 205 | 85 |  |  | 6.1 | 6.6 | 4560 | Cc1nc2cccc(-c3cc4n(c3)CCNC4=O)c2nc1NC(C)(C)C | 
